ChEMBL document CHEMBL4689842, “EUbOPEN Chemogenomics Library wave 1” (2021)
Values joined by “and” are separate entries in the source; they are usually repeats but may differ in a detail not shown here. Equal entries are not always repeated.

Tested on: HEK-293T
Assay: Multiplex assay against HEK293T;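 on Population Tubulin-Different-Phenotype (%): share of the cells with healthy nuclei that show this phenotype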
Format: toxicity, cell-based
Settings: human
Summary of the method: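 With compound added, live cells were imaged on a CQ1 microscope at 37°C and 5% CO2; staining with Hoechst33342, BioTracker Green Microtubule Cytoskeleton Dye, MitoTracker Red and Annexin V Alexa Fluor 680 had been done at seeding. The CellPathfinder machine-learning gating scheme split cells into Hoechst high-intensity objects or normal cells, normal cells into healthy, pyknosed or fragmented nuclei, and pyknosed cells into mitotic or apoptotic. The tubulin, mitochondrial-mass and membrane-permeability phenotypes are per cents of healthy-nucleus cells.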

[1] = 12 h, 1 µM, compound concentration 1 uM, replicate 1
[2] = 12 h, 1 µM, compound concentration 1 uM, replicate 2
[3] = 12 h, 10 µM, compound concentration 10 uM, replicate 1
[4] = 12 h, 10 µM, compound concentration 10 uM, replicate 2
[5] = 24 h, 1 µM, compound concentration 1 uM, replicate 1
[6] = 24 h, 1 µM, compound concentration 1 uM, replicate 2
[7] = 24 h, 10 µM, compound concentration 10 uM, replicate 1
[8] = 24 h, 10 µM, compound concentration 10 uM, replicate 2
[9] = 48 h, 1 µM, compound concentration 1 uM, replicate 1
[10] = 48 h, 1 µM, compound concentration 1 uM, replicate 2
[11] = 48 h, 10 µM, compound concentration 10 uM, replicate 1
[12] = 48 h, 10 µM, compound concentration 10 uM, replicate 2

**Q.** Which results are given for `Cc1ccc2c(c1)c1c(n2CCc2ccc(C)nc2)CCN(C)C1` [LATREPIRDINE]?
**A.** Population Apoptotic (%) [1]: 65%; Population Fragmented Nuclei (%) [1]: 9%; Population Healthy Nuclei (%) [1]: 39%; Population Hoechst High Intensity Objects (%) [1]: 14%; Population Membrane Permeable-Phenotype (%) [1]: 0%; Population Mitochondria Different-Phenotype (%) [1]: 97%; Population Mitotic Cells (%) [1]: 34%; Population Normal (%) [1]: 85%; Population Pyknosed Nuclei (%) [1]: 51%; Population Tubulin-Different-Phenotype (%) [1]: 85%; Total Cell Count [1]: 246; Population Apoptotic (%) [2]: 28%; Population Fragmented Nuclei (%) [2]: 6%; Population Healthy Nuclei (%) [2]: 38%; Population Hoechst High Intensity Objects (%) [2]: 2%; Population Membrane Permeable-Phenotype (%) [2]: 7%; Population Mitochondria Different-Phenotype (%) [2]: 64%; Population Mitotic Cells (%) [2]: 71%; Population Normal (%) [2]: 97%; Population Pyknosed Nuclei (%) [2]: 54%; Population Tubulin-Different-Phenotype (%) [2]: 39%; Total Cell Count [2]: 209; Population Apoptotic (%) [3]: 89%; Population Fragmented Nuclei (%) [3]: 30%; Population Healthy Nuclei (%) [3]: 12%; Population Hoechst High Intensity Objects (%) [3]: 24%; Population Membrane Permeable-Phenotype (%) [3]: 8%; Population Mitochondria Different-Phenotype (%) [3]: 95%; Population Mitotic Cells (%) [3]: 10%; Population Normal (%) [3]: 75%; Population Pyknosed Nuclei (%) [3]: 57%; Population Tubulin-Different-Phenotype (%) [3]: 91%; Total Cell Count [3]: 251; Population Apoptotic (%) [4]: 91%; Population Fragmented Nuclei (%) [4]: 5%; Population Healthy Nuclei (%) [4]: 13%; Population Hoechst High Intensity Objects (%) [4]: 4%; Population Mitochondria Different-Phenotype (%) [4]: 96%; Population Mitotic Cells (%) [4]: 8%; Population Normal (%) [4]: 95%; Population Pyknosed Nuclei (%) [4]: 80%; Population Tubulin-Different-Phenotype (%) [4]: 96%; Total Cell Count [4]: 194; Population Apoptotic (%) [5]: 55%; Population Fragmented Nuclei (%) [5]: 7%; Population Healthy Nuclei (%) [5]: 42%; Population Hoechst High Intensity Objects (%) [5]: 14%; Population Membrane Permeable-Phenotype (%) [5]: 1%; Population Mitochondria Different-Phenotype (%) [5]: 96%; Population Mitotic Cells (%) [5]: 44%; Population Normal (%) [5]: 85%; Population Pyknosed Nuclei (%) [5]: 50%; Population Tubulin-Different-Phenotype (%) [5]: 87%; Total Cell Count [5]: 276; Population Apoptotic (%) [6]: 29%; Population Fragmented Nuclei (%) [6]: 5%; Population Healthy Nuclei (%) [6]: 55%; Population Hoechst High Intensity Objects (%) [6]: 4%; Population Membrane Permeable-Phenotype (%) [6]: 11%; Population Mitochondria Different-Phenotype (%) [6]: 55%; Population Mitotic Cells (%) [6]: 70%; Population Normal (%) [6]: 95%; Population Pyknosed Nuclei (%) [6]: 39%; Population Tubulin-Different-Phenotype (%) [6]: 47%; Total Cell Count [6]: 271; Population Apoptotic (%) [7]: 90%; Population Fragmented Nuclei (%) [7]: 35%; Population Healthy Nuclei (%) [7]: 16%; Population Hoechst High Intensity Objects (%) [7]: 24%; Population Membrane Permeable-Phenotype (%) [7]: 6%; Population Mitochondria Different-Phenotype (%) [7]: 96%; Population Mitotic Cells (%) [7]: 9%; Population Normal (%) [7]: 75%; Population Pyknosed Nuclei (%) [7]: 47%; Population Tubulin-Different-Phenotype (%) [7]: 93%; Total Cell Count [7]: 242; Population Apoptotic (%) [8]: 93%; Population Fragmented Nuclei (%) [8]: 5%; Population Hoechst High Intensity Objects (%) [8]: 6%; Population Membrane Permeable-Phenotype (%) [8]: 2%; Population Mitochondria Different-Phenotype (%) [8]: 97%; Population Mitotic Cells (%) [8]: 6%; Population Normal (%) [8]: 93%; Population Pyknosed Nuclei (%) [8]: 77%; Population Tubulin-Different-Phenotype (%) [8]: 94%; Total Cell Count [8]: 220; Population Apoptotic (%) [9]: 59%; Population Fragmented Nuclei (%) [9]: 11%; Population Healthy Nuclei (%) [9]: 61%; Population Hoechst High Intensity Objects (%) [9]: 10%; Population Membrane Permeable-Phenotype (%) [9]: 2%; Population Mitochondria Different-Phenotype (%) [9]: 62%; Population Mitotic Cells (%) [9]: 40%; Population Normal (%) [9]: 89%; Population Pyknosed Nuclei (%) [9]: 27%; Population Tubulin-Different-Phenotype (%) [9]: 67%; Total Cell Count [9]: 332; Population Apoptotic (%) [10]: 32%; Population Fragmented Nuclei (%) [10]: 6%; Population Healthy Nuclei (%) [10]: 77%; Population Hoechst High Intensity Objects (%) [10]: 3%; Population Membrane Permeable-Phenotype (%) [10]: 8%; Population Mitochondria Different-Phenotype (%) [10]: 23%; Population Mitotic Cells (%) [10]: 67%; Population Normal (%) [10]: 96%; Population Pyknosed Nuclei (%) [10]: 16%; Population Tubulin-Different-Phenotype (%) [10]: 40%; Total Cell Count [10]: 413; Population Apoptotic (%) [11]: 86%; Population Fragmented Nuclei (%) [11]: 41%; Population Healthy Nuclei (%) [11]: 21%; Population Hoechst High Intensity Objects (%) [11]: 24%; Population Mitotic Cells (%) [11]: 13%; Population Normal (%) [11]: 75%; Population Pyknosed Nuclei (%) [11]: 37%; Population Tubulin-Different-Phenotype (%) [11]: 94%; Total Cell Count [11]: 246; Population Apoptotic (%) [12]: 87%; Population Fragmented Nuclei (%) [12]: 2%; Population Healthy Nuclei (%) [12]: 42%; Population Hoechst High Intensity Objects (%) [12]: 13%; Population Membrane Permeable-Phenotype (%) [12]: 2%; Population Mitochondria Different-Phenotype (%) [12]: 97%; Population Mitotic Cells (%) [12]: 12%; Population Normal (%) [12]: 86%; Population Pyknosed Nuclei (%) [12]: 55%; Population Tubulin-Different-Phenotype (%) [12]: 90%; Total Cell Count [12]: 198

**Q.** Which “Population Apoptotic (%)” value [1] does the source give for `C[C@]1(O)C[C@@H](c2nc(-c3ccc4ccc(-c5ccccc5)nc4c3)c3c(N)nccn32)C1` [LINSITINIB] here?
**A.** Its value is 31% and 29%.

**Q.** What about the “Population Fragmented Nuclei (%)” value [1] of the same compound?
**A.** The value was 19% and 26%.

**Q.** What about the “Population Healthy Nuclei (%)” value [1] of the same compound?
**A.** Its value is 45% and 44%.

**Q.** What about the “Population Hoechst High Intensity Objects (%)” value [1] of the same compound?
**A.** The value was 33% and 19%.

**Q.** And the “Population Membrane Permeable-Phenotype (%)” value [1]?
**A.** Its value is 11% and 4%.

**Q.** And the “Population Mitochondria Different-Phenotype (%)” value [1]?
**A.** Its value is 17% and 6%.

**Q.** What about the “Population Mitotic Cells (%)” value [1] of the same compound?
**A.** Its value is 68% and 70%.

**Q.** And the “Population Normal (%)” value [1]?
**A.** Its value is 66% and 80%.

**Q.** What about the “Population Pyknosed Nuclei (%)” value [1] of the same compound?
**A.** Its value is 35% and 28%.

**Q.** What about the “Total Cell Count” value [1] of the same compound?
**A.** Its value is 588 and 493.

**Q.** And the “Population Apoptotic (%)” value [2]?
**A.** Its value is 18% and 11%.

**Q.** And the “Population Fragmented Nuclei (%)” value [2]?
**A.** The value was 4% and 8%.

**Q.** What about the “Population Healthy Nuclei (%)” value [2] of the same compound?
**A.** Its value is 83% and 86%.

**Q.** What about the “Population Hoechst High Intensity Objects (%)” value [2] of the same compound?
**A.** The value was 14% and 5%.

**Q.** What about the “Population Membrane Permeable-Phenotype (%)” value [2] of the same compound?
**A.** The value was 5% and 1%.

**Q.** And the “Population Mitotic Cells (%)” value [2]?
**A.** Its value is 81% and 88%.

**Q.** And the “Population Normal (%)” value [2]?
**A.** The value was 85% and 94%.

**Q.** And the “Population Pyknosed Nuclei (%)” value [2]?
**A.** Its value is 11% and 4%.

**Q.** What about the “Total Cell Count” value [2] of the same compound?
**A.** Its value is 891 and 1486.

**Q.** And the “Population Apoptotic (%)” value [5]?
**A.** Its value is 31% and 26%.

**Q.** And the “Population Fragmented Nuclei (%)” value [5]?
**A.** The value was 22% and 26%.

**Q.** What about the “Population Healthy Nuclei (%)” value [5] of the same compound?
**A.** Its value is 53% and 56%.

**Q.** And the “Population Hoechst High Intensity Objects (%)” value [5]?
**A.** The value was 27% and 13%.

**Q.** What about the “Population Membrane Permeable-Phenotype (%)” value [5] of the same compound?
**A.** The value was 7% and 5%.

**Q.** And the “Population Mitochondria Different-Phenotype (%)” value [5]?
**A.** The value was 29% and 10%.

**Q.** What about the “Population Mitotic Cells (%)” value [5] of the same compound?
**A.** The value was 68% and 73%.

**Q.** What about the “Population Normal (%)” value [5] of the same compound?
**A.** The value was 72% and 86%.

**Q.** What about the “Population Pyknosed Nuclei (%)” value [5] of the same compound?
**A.** Its value is 23% and 16%.

**Q.** And the “Total Cell Count” value [5]?
**A.** The value was 525 and 479.

**Q.** What about the “Population Fragmented Nuclei (%)” value [6] of the same compound?
**A.** The value was 10%.

**Q.** And the “Population Healthy Nuclei (%)” value [6]?
**A.** Its value is 82% and 71%.

**Q.** What about the “Population Hoechst High Intensity Objects (%)” value [6] of the same compound?
**A.** The value was 18% and 6%.

**Q.** What about the “Population Membrane Permeable-Phenotype (%)” value [6] of the same compound?
**A.** The value was 8% and 4%.

**Q.** What about the “Population Mitotic Cells (%)” value [6] of the same compound?
**A.** Its value is 80% and 93%.

**Q.** And the “Population Normal (%)” value [6]?
**A.** The value was 81% and 93%.

**Q.** What about the “Population Pyknosed Nuclei (%)” value [6] of the same compound?
**A.** Its value is 6% and 2%.

**Q.** And the “Total Cell Count” value [6]?
**A.** Its value is 1000 and 2217.
